Source: PubChem BioAssay (several laboratories)
A selection: hits, their analogues and other compounds. The true share with any hit is near 4.8%.
APP 5UTR inh – APP translation inhibition. SH-SY5Y APP 5'UTR-luciferase reporter, luminescence. inhibition, % at 2 µM. actives 0.82% (n = 190,000);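 active = inhibition above a set limit, derived from the sample mean plus 3 SD, cut at about 45% in these data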
STAT1 act – increases IFN-gamma driven STAT1 reporter signal; activation (% of control), % at 5.5 µM; NIH 3T3 STAT1-luciferase reporter, luminescence; 100% = IFN-gamma alone, no compound; actives 2.6% (n = 200,000);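 active = activation above the screen-wide mean activation plus 3 SD, cut at about 130% in these data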
NF-kB neuron act – raises NF-kB expression in human neuronal cells; NF-kB reporter expression; stronger effect = higher value; actives 1.6% (n = 190,000); fold change at 12.5 µM; in the data active = fold change above about 3.3
FLuc stim CS – firefly luciferase counter-screen for stimulation assays | ATPlite luciferase biochemical, luminescence, 10 min; 0 = ATP-free wells, 1 = DMSO control | activation factor at 10 µM | 200,000 tested, under 10 active | AID 1027;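 active = luciferase activation factor, scaled between plate controls, of at least 2 with compound at 10 µM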
Target sequence (P08659 whole entry, looked up): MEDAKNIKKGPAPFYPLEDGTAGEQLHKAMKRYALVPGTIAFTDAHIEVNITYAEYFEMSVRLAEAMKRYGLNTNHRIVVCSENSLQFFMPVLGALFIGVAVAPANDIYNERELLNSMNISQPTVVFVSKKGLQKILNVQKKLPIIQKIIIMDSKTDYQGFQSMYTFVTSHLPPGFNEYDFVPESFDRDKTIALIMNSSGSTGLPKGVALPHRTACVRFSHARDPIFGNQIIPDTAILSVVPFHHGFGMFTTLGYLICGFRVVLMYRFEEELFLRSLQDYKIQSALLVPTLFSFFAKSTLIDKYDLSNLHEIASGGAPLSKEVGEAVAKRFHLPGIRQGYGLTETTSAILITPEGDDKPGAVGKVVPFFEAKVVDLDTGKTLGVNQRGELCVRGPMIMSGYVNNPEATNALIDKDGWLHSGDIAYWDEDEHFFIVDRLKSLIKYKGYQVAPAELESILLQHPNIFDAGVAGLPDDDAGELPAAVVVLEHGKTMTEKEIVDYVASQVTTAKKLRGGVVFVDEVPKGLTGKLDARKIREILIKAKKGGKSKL
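Assay system: Luciferase/luciferin detection reagent, cell-free biochemical luciferase assay / Read-out: luciferase activation / Benchmarks: No-ATP low control, compound-free enzyme-plus-ATP high control / Medium: PBS buffer for ATP / Detection: luminescence measurement of luciferase light output / Schedule: 10 min at ambient temperature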
APP 5'UTR act – APP 5'UTR luciferase reporter activation; AID 1276; SH-SY5Y APP 5'UTR luciferase reporter, luminescence; zero percent = DMSO vehicle wells; actives 1% (n = 190,000); activation, % at 2 µM;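 active = activation above a set limit, based on mean plus 3 SD of controls, cut at about 140% in these data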
FLuc inhib CS – counter-screen for luciferase assay inhibitors: firefly luciferase inhibition; ATPLite firefly luciferase biochemical luminescence, 10 min; P08659; inhibition, % at 10 µM; actives 1.5% (n = 200,000);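 active = inhibition above about 50% when tested at 10 µM, limit read from the data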
Of the large screens only hits and unclear results are named; the others gave an inactive call.

Cc1cc(C)nc(SCc2ccc(C(=O)NNC(=O)Nc3cccc(Cl)c3)cc2)n1	none
Nc1ccc2nc(-c3ccccn3)[nH]c2c1	none
Cc1ccc(-n2ncc3c(NCc4ccccn4)ncnc32)c(C)c1	none
O=C(c1cc2cc([N+](=O)[O-])ccc2oc1=O)N1CCN(C2CCCCC2)CC1	none
COc1ccc(/C=C/C(=O)Nc2ccc(OC)nc2)cc1	none
Brc1cccc(-c2nc(-c3ccncc3)no2)c1	none
Cc1cc(OCC(=O)N2CCCCCC2)ccc1[N+](=O)[O-]	STAT1 act 138
COc1ccc(NC(=O)N2CCC(c3nc4ccccc4[nH]3)CC2)cc1	none
COc1ccc(C(=O)/C=C/Nc2cccc(O)c2)cc1	NF-kB neuron act 14, APP 5'UTR act 195, FLuc inhib CS 95
CC(C)(C)c1cc(C(c2cccnc2)N2CCN(CCO)CC2)cc(C(C)(C)C)c1O (stereo not given)	APP 5UTR inh 58.7
O=[N+]([O-])c1cc(S(=O)(=O)N2CCCC2)ccc1SCCO	none
Cc1ccc2nc(NC3=NCN(Cc4ccc5c(c4)OCO5)CN3)nc(C)c2c1	APP 5UTR inh 93.8 (no result: NF-kB neuron act, FLuc stim CS, FLuc inhib CS)
Cc1ccc(-c2csc(NC(=O)c3ccc4c(=O)n5c(nc4c3)CCCCC5)n2)cc1	none
COc1cccc(CN2CCN(Cc3cccc4nonc34)CC2CCO)c1 (stereo not given)	none
O=C(CN1CCOCC1)Nc1ncc(Cc2cccc(Cl)c2Cl)s1	none
Cc1cnc(NC(=O)C2CCCO2)s1 (stereo not given)	none
COc1ccc2nc(NC(=O)c3ccc4ncsc4c3)sc2c1	STAT1 act 142
O=C1/C(=C/c2cccnc2)CCc2c1[nH]c1ccccc21	none (no result: NF-kB neuron act)
Cc1[nH]n(-c2nc(-c3ccc(Cl)cc3)cs2)c(=O)c1N=Nc1ccc(O)cc1	APP 5UTR inh 54
COc1ccc(Nc2ccc3c(c2)=NC2(CCCCC2)[N+]=3[O-])cc1	APP 5UTR inh 49
COC(=O)c1ccc2nc(NC(=O)C(C)C)sc2c1	STAT1 act 134, NF-kB neuron act 6, FLuc inhib CS 60
[O-][N+]1=c2ccc(Nc3ccccc3)cc2=NC12CCCCC2	STAT1 act 134
Cc1cccc(N2CCN(C(=O)c3ccc(CS(=O)(=O)c4ccccc4C)o3)CC2C)c1 (stereo not given)	APP 5UTR inh 96
O=C(/C=C/c1ccco1)NCc1ccc2c(c1)OCO2	none
CCc1ccc(-c2cc(C(=O)NCc3ccccn3)c3ccccc3n2)cc1	FLuc inhib CS 60.6
CC1CCN(C(=O)CSc2nc3ccccc3s2)CC1	STAT1 act 132
C#CCOCCOCCOCCNc1nc(N2CCN(C(=O)C([C@@H](C)CC)n3cc(C(N)Cc4ccc(O)cc4)nn3)CC2)nc(N2CCN(C(=O)[C@H](CCC(=O)O)n3cc(C(N)[C@H](C)CC)nn3)CC2)n1 (stereo not given in full)	none
O=C(/C=C/c1cn(CC(O)CN2CCCCCC2)c2ccccc12)c1cccs1 (stereo not given)	none
COc1cccc(C(=O)Nc2nc3ccccc3[nH]2)c1	APP 5'UTR act 150, FLuc inhib CS 91
Cc1cnc(NC(=O)CSc2ccc(Cl)cc2)s1	none
O=C(Nc1nc(-c2ccc(Cl)cc2)cs1)C1CCCO1 (stereo not given)	STAT1 act 131
CC1=C(C)/C(=N\OS(=O)(=O)c2ccccc2)C=CC1=O	APP 5UTR inh 74.1
O=C(N=c1nc2ccccn2s1)c1ccccc1	FLuc inhib CS 95.2 (no result: APP 5UTR inh, STAT1 act, NF-kB neuron act, APP 5'UTR act)
Brc1ccc(-c2nnc(-c3cccc(Br)c3)o2)cc1	none
COc1ccc2cc(/C=C/C(=O)c3ccco3)c(Cl)nc2c1	none
O=C(N/N=C1\CCc2ccccc21)c1ccccc1O	NF-kB neuron act 3.84, FLuc inhib CS 89.5
CCCC(=O)Nc1ccc(C(=O)Nc2cccc(OC)c2)cc1	none
OCCNc1c2ccccc2nc2c(F)c(F)c(F)c(F)c12	APP 5UTR inh 87
O=C(NCCc1ccccc1)C1CCCN(S(=O)(=O)c2cccs2)C1 (stereo not given)	none
CNC(=O)N(C1=NCCCCC1)c1ccc(Br)cc1	APP 5UTR inh 45.0
CCOC(=O)C(C)N1C(=O)S/C(=C/c2cc(C)n(-c3ccccn3)c2C)C1=O (stereo not given)	APP 5'UTR act 140.0
O=c1ncn(-c2ccc(F)cc2)c2ncccc12	none
Brc1c(CSc2nc3ccccc3s2)nc2ncccn12	STAT1 act 132.8, NF-kB neuron act 4.54
Cc1ccc2nc3ccc(N4CCN(C)CC4)nn3c(=O)c2c1	STAT1 act 136.6
O=C(c1ccco1)N1CCN(C(=O)c2ccc(COc3ccc4c(c3)CCC4)o2)CC1	STAT1 act 132
O=C(N/N=C1\CCCc2ccccc21)c1ccccc1Cl	none
CSC1=N/C(=C\c2ccc(C)s2)C(=O)S1	none
O=S(=O)(c1ccc(Cl)cc1)N1c2ccccc2Oc2nc3ccccc3nc21	none
CN(Cc1ccsc1)C(=O)CCc1nnc(Cc2c[nH]c3ccccc23)o1	none
CC1=C(C)CC(C(=O)Nc2ccc(C(=O)N3CCOCC3)cc2)C(C(=O)O)C1 (stereo not given)	none
COc1ccccc1C(=O)O/N=C(\N)c1ccc(Cl)cc1	STAT1 act 140, NF-kB neuron act 5.4
Cc1ccc(C=C2C(=O)c3ccccc3C2=O)s1	FLuc inhib CS 75
CCC(C)(C)NC(=O)C(Sc1ccccc1)c1ccccc1 (stereo not given)	none
CN(C)c1ccc(NC(=O)/C=C/c2ccccc2Cl)cc1	STAT1 act 149.1, FLuc inhib CS 63.9
Cc1cc(C(=O)CSc2nnnn2C)c(C)n1-c1cccc(F)c1	STAT1 act 131, NF-kB neuron act 4.8
CCN(CC)S(=O)(=O)c1cc(NC(=O)C(CC(C)C)NC(N)=O)ccc1C (stereo not given)	none
CCOc1ccc(N2C(=O)CC(SCCN)C2=O)cc1 (stereo not given)	FLuc inhib CS 56.8
CN(C)c1ccc(NC(=O)c2ccc([N+](=O)[O-])cc2Cl)cc1	STAT1 act 144.9
c1ccc(C2CC(c3ccccc3)n3c(nc4ccccc43)N2)cc1 (stereo not given)	none
CC(=O)NNc1nc2ccccc2s1	none
Cc1ccccc1SCCNC(=O)c1ccccc1Br	none
COc1ccc(C(=S)Nc2ccc(C)cc2)cc1	STAT1 act 133
COc1cccc(/C=C/C(=O)N2CCN(c3n[nH]c(=O)[nH]c3=O)CC2)c1OC	none
O=C(CSc1nc2ccc(Cl)cc2[nH]1)N1CCN(C(=O)c2ccco2)CC1	none
Cc1cccc(Oc2nc(CN3CCOCC3)nc3sc4c(c23)CCCC4)c1	none
CC(=O)NS(=O)(=O)c1ccc(NC(=O)c2ccc3c(c2)C(=O)N(CCC(C)C)C3=O)cc1	none
C/C(=N\Nc1cccc2cccnc12)c1ccc(C)cc1	STAT1 act 137, NF-kB neuron act 4.2, APP 5'UTR act 137, FLuc inhib CS 62
O=C1N/C(=C/c2ccc(N3CCOCC3)o2)C(=O)N1c1cccc(Cl)c1	APP 5UTR inh 75.7, STAT1 act 129.5
Cc1ccc(/C(N)=N/OC(=O)c2ccc(Cl)cc2Cl)cc1	STAT1 act 140, APP 5'UTR act 154, FLuc inhib CS 75
O=[N+]([O-])c1ccc(N=NNc2ccccc2)cc1	STAT1 act 135, NF-kB neuron act 3.6
c1ccc(CCNc2nc(-c3ccccn3)cs2)cc1	STAT1 act 142, NF-kB neuron act 4.1
COc1cccc(-n2nnnc2SCC(=O)Nc2ccc(C(C)=O)cc2)c1	none
